What all share (format): functional
What all share (conditions): read-out: DIZ

The subject of assay [1] is Penicillium sp. Description: Antifungal activity against Penicillium sp. at 12.5 ug/ml after 72 hrs by well plate method.
Assay [2] concerns Aspergillus flavus. Description: Antifungal activity against Aspergillus flavus at 12.5 ug/ml after 72 hrs by well plate method.
The test system of assay [3] is Escherichia coli. Description: Antibacterial activity against Escherichia coli at 12.5 ug/ml after 24 to 48 hrs by well plate diffusion method. An outline of the steps: (§1)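 Agar well diffusion: 15-20 mL agar per dish, plates dried 1 h at 37 ± 2 °C in laminar flow, then seeded. Wells cut with an agar punch, each loaded with compound dissolved in DMSO (6.25 or 12.5 μg/mL). DMSO solvent control, ciprofloxacin standard. Plates in triplicate, incubated 37 ± 2 °C for 24–48 h. Inhibition zone diameter read in mm, with SD.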

Assay [4] has as its system Aspergillus niger. Description: Antifungal activity against Aspergillus niger at 6.25 ug/ml after 72 hrs by well plate method.
The subject of assay [5] is Aspergillus terreus. Kind of assay: Antifungal activity against Aspergillus terreus at 12.5 ug/ml after 72 hrs by well plate method. A digest of the protocol:
(§2)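 Sabouraud agar: peptone 10 g, glucose 40 g, agar 20 g per litre water, pH 5.7. Spore suspension made from a loopful of fungus in 3 mL normal saline and lawned on 20 mL agar per dish. Excess decanted, plates dried 1 h at 37 °C. Wells punched and loaded with compound in DMSO (6.25 or 12.5 μg/mL). DMSO control. Triplicate plates held at 25 °C for 72 h. Inhibition zone diameter measured. A. terreus strain NCIM 1325.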

Assay [6] relates to Staphylococcus aureus. Kind of assay: Antibacterial activity against Staphylococcus aureus at 12.5 ug/ml after 24 to 48 hrs by well plate diffusion method. A digest of the protocol:
as §1

The test system of assay [7] is Aspergillus flavus. Description: Antifungal activity against Aspergillus flavus at 6.25 ug/ml after 72 hrs by well plate method.
The test system of assay [8] is Salmonella sp. Kind of assay: Antibacterial activity against Salmonella sp. at 12.5 ug/ml after 24 to 48 hrs by well plate diffusion method. An outline of the steps:
as §1

Assay [9] deals with Salmonella sp. Kind of assay: Antibacterial activity against Salmonella sp. at 6.25 ug/ml after 24 to 48 hrs by well plate diffusion method. An outline of the steps:
as §1

Assay [10] deals with Xanthomonas sp. Kind of assay: Antibacterial activity against Xanthomonas sp. at 6.25 ug/ml after 24 to 48 hrs by well plate diffusion method. A digest of the protocol:
as §1

In assay [11] the test system is Aspergillus niger. Kind of assay: Antifungal activity against Aspergillus niger at 12.5 ug/ml after 72 hrs by well plate method.
The test system of assay [12] is Xanthomonas sp. Kind of assay: Antibacterial activity against Xanthomonas sp. at 12.5 ug/ml after 24 to 48 hrs by well plate diffusion method. A digest of the protocol:
as §1

In assay [13] the test system is Staphylococcus aureus. Kind of assay: Antibacterial activity against Staphylococcus aureus at 6.25 ug/ml after 24 to 48 hrs by well plate diffusion method. An outline of the steps: as §1
Assay [14] concerns Aspergillus terreus. Description: Antifungal activity against Aspergillus terreus at 6.25 ug/ml after 72 hrs by well plate method. A digest of the protocol: as §2
The subject of assay [15] is Escherichia coli. Kind of assay: Antibacterial activity against Escherichia coli at 6.25 ug/ml after 24 to 48 hrs by well plate diffusion method. An outline of the steps: as §1
Assay [16] has as its system Penicillium sp. Description: Antifungal activity against Penicillium sp. at 6.25 ug/ml after 72 hrs by well plate method.

As to `Fc1ccc(-c2cc(-c3nc4cc(Cl)c(Cl)cc4[nH]3)c3cc(F)ccc3n2)cc1`, the zone of inhibition at 12.5 µg/mL in [1] is 12 mm; in assay [2], 15 mm; in [3], 12 mm; in assay [5] it was 9 mm; in assay [6] it was 15 mm; in assay [8], 12 mm. Further, the zone of inhibition at 12.5 µg/mL in assay [11] amounted to 13 mm; in [12], 16 mm. Besides, the zone of inhibition at 6.25 µg/mL in assay [4] was 10 mm; in assay [7], 12 mm; in assay [9], 9 mm; in [10], 12 mm; in [13] it was 14 mm.

As to `Fc1ccc(-c2cc(-c3nc4ncccc4[nH]3)c3ccccc3n2)cc1`, the zone of inhibition at 12.5 µg/mL in [1] is 17 mm; in assay [2], 11 mm; in assay [3], 14 mm; in assay [5], 10 mm; in assay [6], 16 mm; in [8] it was 12 mm. For the same molecule, the zone of inhibition at 12.5 µg/mL came to 16 mm in assay [11] and 14 mm in assay [12]. The zone of inhibition at 6.25 µg/mL amounted to 14 mm in assay [4]; 9 mm in [14]; 9 mm in assay [9]; 14 mm in assay [15]; 10 mm in assay [10]; 16 mm in assay [16]. Moreover, the zone of inhibition at 6.25 µg/mL in [13] turned out to be 16 mm.

Take `O=C(O)c1cn(C2CC2)c2cc(N3CCNCC3)c(F)cc2c1=O` [CIPROFLOXACIN]: the figures for the zone of inhibition at 12.5 µg/mL in assay [6], in [8] and in assay [12] were 20 mm, 31 mm and 22 mm, respectively. Moreover, the results for the zone of inhibition at 6.25 µg/mL in assay [9], in assay [10] and in [13] were 19 mm, 18 mm and 18 mm, respectively.

Turning to `Fc1ccc(-c2cc(-c3nc4ccc(Cl)cc4[nH]3)c3cc(F)ccc3n2)cc1`, the zone of inhibition at 12.5 µg/mL came out at 17 mm in assay [1]; 10 mm in assay [2]; 11 mm in [3]; 14 mm in [5]; 12 mm in [6]; 11 mm in [8]. In addition, the zone of inhibition at 12.5 µg/mL in assay [11] amounted to 10 mm; in assay [12] it was 12 mm. The zone of inhibition at 6.25 µg/mL turned out to be 10 mm in assay [14]; 10 mm in [15]; 11 mm in [10]; 15 mm in [16]; 12 mm in assay [13].

Take `Fc1ccc(-c2cc(-c3nc4ccc(F)cc4[nH]3)c3ccccc3n2)cc1`: the zone of inhibition at 12.5 µg/mL in assay [1] is 15 mm; in assay [2], 14 mm; in assay [3], 11 mm; in assay [5], 12 mm; in assay [6], 16 mm; in assay [8] it was 11 mm. For the same molecule, the zone of inhibition at 12.5 µg/mL in assay [11] stood at 14 mm; in assay [12], 13 mm. Besides, the zone of inhibition at 6.25 µg/mL in [14] amounted to 12 mm; in assay [9] it was 10 mm; in assay [15] it was 10 mm; in assay [16] it was 12 mm; in assay [13] it was 10 mm.

Consider `Fc1ccc(-c2cc(-c3nc4ccccc4[nH]3)c3cc(F)ccc3n2)cc1`, for which the zone of inhibition at 12.5 µg/mL in assay [1] came to 12 mm; in [2], 10 mm; in assay [3], 15 mm; in assay [5], 9 mm; in assay [6] it was 15 mm; in assay [8], 15 mm. The results for the zone of inhibition at 12.5 µg/mL in assay [11] and in assay [12] were 12 mm and 14 mm, respectively. For the same molecule, the zone of inhibition at 6.25 µg/mL in [4] was determined as 10 mm; in [14] it was 9 mm; in assay [9], 15 mm; in assay [15] it was 10 mm; in assay [10], 14 mm; in [16] it was 12 mm. Also, the zone of inhibition at 6.25 µg/mL in assay [13] came to 14 mm.

With `COc1ccc2nc(-c3cc(-c4ccc(F)cc4)nc4ccccc34)[nH]c2c1`, the zone of inhibition at 12.5 µg/mL is 18 mm in [1]; 10 mm in assay [2]; 14 mm in [3]; 13 mm in [5]; 12 mm in [6]; 11 mm in [8]. For the same molecule, the zone of inhibition at 12.5 µg/mL in [11] was 12 mm; in [12], 14 mm. The zone of inhibition at 6.25 µg/mL was 10 mm in assay [4]; 12 mm in [14]; 10 mm in assay [9]; 12 mm in assay [15]; 12 mm in [10]; 16 mm in assay [16]. The zone of inhibition at 6.25 µg/mL in assay [13] is 12 mm.

For the molecule `OC(Cn1cncn1)(Cn1cncn1)c1ccc(F)cc1F` [FLUCONAZOLE], the zone of inhibition at 12.5 µg/mL in [1] stood at 21 mm; in [2], 20 mm; in [5] it was 18 mm; in [11] it was 18 mm. The zone of inhibition at 6.25 µg/mL in assay [4] was determined as 14 mm; in assay [14], 16 mm; in assay [7], 15 mm; in assay [16], 19 mm.

Consider `Fc1ccc(-c2cc(-c3nc4ccccc4[nH]3)c3cc(Cl)ccc3n2)cc1`, for which the zone of inhibition at 12.5 µg/mL in [1] amounted to 18 mm; in assay [3] it was 13 mm; in assay [5] it was 14 mm; in [6] it was 13 mm; in assay [8], 9 mm; in assay [11], 12 mm. For the same molecule, the zone of inhibition at 12.5 µg/mL in assay [12] is 10 mm. The zone of inhibition at 6.25 µg/mL amounted to 10 mm in assay [4], 13 mm in assay [14], 16 mm in assay [16] and 12 mm in [13].

Take `Fc1ccc(-c2cc(-c3nc4ncccc4[nH]3)c3cc(Cl)ccc3n2)cc1`: the zone of inhibition at 12.5 µg/mL in assay [1] was 13 mm; in assay [2], 10 mm; in assay [3], 16 mm; in [5], 15 mm; in [6], 18 mm; in [8], 20 mm. Further, the zone of inhibition at 12.5 µg/mL in assay [11] worked out at 14 mm; in assay [12], 16 mm. The zone of inhibition at 6.25 µg/mL worked out at 12 mm in assay [4]; 9 mm in assay [14]; 9 mm in assay [9]; 16 mm in [15]; 15 mm in assay [10]; 14 mm in assay [13].

With `Fc1ccc(-c2cc(-c3nc4ccc(Cl)cc4[nH]3)c3cc(Cl)ccc3n2)cc1`, the zone of inhibition at 12.5 µg/mL stood at 17 mm in assay [1]; 17 mm in assay [2]; 12 mm in assay [3]; 9 mm in [5]; 16 mm in assay [6]; 13 mm in [8]. In addition, the zone of inhibition at 12.5 µg/mL in [11] and in [12] was 10 mm throughout. Moreover, the zone of inhibition at 6.25 µg/mL in assay [14] came out at 9 mm; in assay [9], 10 mm; in assay [15] it was 12 mm; in assay [16], 12 mm; in assay [13], 16 mm.

As for `Fc1ccc(-c2cc(-c3nc4ccc(F)cc4[nH]3)c3cc(F)ccc3n2)cc1`, the zone of inhibition at 12.5 µg/mL was found to be 13 mm in assay [1]; 16 mm in assay [3]; 9 mm in assay [5]; 12 mm in assay [6]; 13 mm in [8]; 17 mm in assay [11]. Besides, in [12], the zone of inhibition at 12.5 µg/mL was found to be 14 mm. Moreover, the zone of inhibition at 6.25 µg/mL amounted to 10 mm in [4]; 10 mm in assay [14]; 9 mm in assay [9]; 16 mm in [15]; 13 mm in assay [16]; 12 mm in [13].

Source of the values: ChEMBL document CHEMBL2040711, “Synthesis, characterization and antimicrobial studies of some new quinoline incorporated benzimidazole derivatives” (2012).
